In the library only some 2.3% were active in any assay of this set; here they are far more common.
TRPC6 inh = blocks the mouse TRPC6 cation channel; Q61143; B-score at 10 µM; HEK293-TRPC6, membrane potential dye, ACh-evoked depolarization; stronger effect = lower value; 310,000 tested, 1.1% active; AID 2553;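 active = B-score under library mean minus 3 SD, initial fluorescence not abnormally high, positive integrated signal ratio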;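 also: B-score derived from integrated fluorescence ratio over the kinetic read; more negative B-score means stronger inhibition of depolarization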
Target sequence (Q61143 whole entry, looked up): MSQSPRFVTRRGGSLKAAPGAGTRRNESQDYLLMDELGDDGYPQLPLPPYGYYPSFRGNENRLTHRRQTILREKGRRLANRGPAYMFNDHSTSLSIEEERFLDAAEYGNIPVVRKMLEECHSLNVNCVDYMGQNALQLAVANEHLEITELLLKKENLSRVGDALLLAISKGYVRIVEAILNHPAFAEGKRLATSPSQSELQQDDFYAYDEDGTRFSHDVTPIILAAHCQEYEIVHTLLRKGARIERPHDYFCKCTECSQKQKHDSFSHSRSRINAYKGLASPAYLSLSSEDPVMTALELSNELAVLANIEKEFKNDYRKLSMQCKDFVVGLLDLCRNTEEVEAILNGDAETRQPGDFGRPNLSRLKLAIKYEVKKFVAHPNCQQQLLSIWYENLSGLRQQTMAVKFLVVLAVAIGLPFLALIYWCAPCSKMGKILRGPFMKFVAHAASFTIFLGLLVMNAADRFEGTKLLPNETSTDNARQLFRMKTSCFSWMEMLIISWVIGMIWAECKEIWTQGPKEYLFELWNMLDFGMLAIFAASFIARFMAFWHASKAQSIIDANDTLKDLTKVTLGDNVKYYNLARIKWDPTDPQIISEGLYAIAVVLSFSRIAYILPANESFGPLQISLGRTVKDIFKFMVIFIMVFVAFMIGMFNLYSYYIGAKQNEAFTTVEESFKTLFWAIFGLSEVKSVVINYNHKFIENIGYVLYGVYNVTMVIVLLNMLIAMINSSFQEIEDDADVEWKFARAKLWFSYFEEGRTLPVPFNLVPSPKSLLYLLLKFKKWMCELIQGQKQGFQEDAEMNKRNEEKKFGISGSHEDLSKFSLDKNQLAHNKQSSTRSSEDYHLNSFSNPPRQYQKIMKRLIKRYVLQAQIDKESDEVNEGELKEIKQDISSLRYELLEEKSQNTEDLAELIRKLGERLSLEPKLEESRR
TRPC4 potent = TRPC4 (mouse) allosteric potentiation | HEK293 TRPC4beta/mu-opioid, DAMGO EC20, Fluo-4 Ca2+ flux; stronger effect = higher value | B-score at 10 µM | 310,000 tested, 0.42% active | AID 2227;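 active = B-score of calcium response area above 5 SD of library B-scores, with initial fluorescence ratio within 5 SD of library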;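 also: B-score of integrated fluorescence ratio over time as area under calcium response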
TRPC4 agonist = TRPC4 (mouse) channel activation. B-score at 10 µM. 310,000 tested, 0.49% active. HEK293 TRPC4beta/mu-opioid, Fluo4 calcium fluorescence; stronger effect = higher value. Q9QUQ5;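 active = B-score above 5 SD of library B-scores, and initial fluorescence ratio not above library mean plus 5 SD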;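 also: positive B-score marks a calcium rise read as TRPC4 activation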
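Material: TRPC4beta and mu-opioid receptor HEK293 stable cells | Incubation: 45 min room-temperature Fluo4 loading, 110 s read | Detection: Kinetic Fluo4 calcium fluorescence | Measure: Integrated baseline-normalised fluorescence ratio, converted to per-well B score | Benchmarks: Low control buffer alone, high control maximal DAMGO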
TRPC4 block = blocks the mouse TRPC4 cation channel. B-score at 10 µM. Q9QUQ5. HEK293 TRPC4beta/mu-opioid, DAMGO-evoked Fluo4 calcium flux; stronger effect = lower value. 300,000 tested, 0.39% active;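 active = B-score over 3 SD under the library average, no early fluorescence shift, positive overall ratio signal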
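Signal: kinetic Fluo4 fluorescence imaging of calcium influx. Material: stable TRPC4beta/mu-opioid receptor HEK293 cells. Probe or stimulus: DAMGO in two steps, submaximal then maximal.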
TRPC6 activator = mouse TRPC6 channel activation; HEK293-TRPC6 membrane potential dye fluorescence; stronger effect = higher value; B-score at 10 µM; AID 2550; 310,000 tested, 0.13% active;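 active = B-score of the integrated fluorescence ratio above library mean plus 3 SD, and starting fluorescence ratio within library mean plus 5 SD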;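 also: higher score means more depolarization so channel activation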
TRPC4 sel inh 2 = second selectivity test of TRPC6 inhibitors: effect on mouse TRPC4. shares compounds with TRPC6 inh. HEK293 TRPC4/MOR, membrane potential dye fluorescence; channel activated by saturating DAMGO dose. inhibition, % at 10 µM. 920 tested, 42% active. AID 2776;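 active = compounds whose fluorescence signal differed from control wells by over 3 SD, either direction, in both duplicate plates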
TRPC4 spec = selectivity of TRPC6 inhibitors: effect on mouse TRPC4 | shares compounds with TRPC6 inh | HEK293 TRPC4/mu-opioid, membrane potential fluorescence | activity change, negative = inhibition, % at 10 µM | 920 tested, 61% active | AID 2777;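 active = rise or fall in signal beyond 3 SD of buffer-only wells in both replicate plates, either sign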;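 also: integrated kinetic ratio of fluorescence range over baseline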
HEK293 MPD ctr 2-1 = second check of TRPC6 inhibitor effects in parental HEK293 cells; parental HEK293 membrane potential dye fluorescence; maximal acetylcholine challenge after compound addition; shares compounds with TRPC6 inh; signal change vs control, % at 10 µM; 920 tested, 31% active;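 active = membrane potential signal moving either way by over 3 SD of the maximum-effect control, in both duplicate plates, meaning non-specific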
HEK293 MPD ctr-1 = checks TRPC6 inhibitor effects in parental HEK293 cells. shares compounds with TRPC6 inh. parental HEK293 membrane potential dye fluorescence. membrane potential signal change, % at 10 µM. 920 tested, 60% active;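 active = membrane potential signal shifting up or down by more than 3 SD of buffer-only wells, on both duplicate plates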
HEK293 MPD ctr-2 = counter-screen for TRPC6 modulators: effect in parental HEK293 cells; shares compounds with TRPC6 inh; membrane potential dye fluorescence; membrane potential signal change, % at 10 µM; 2,400 tested, 51% active; AID 488924;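 active = membrane potential signal moves up or down beyond 5 SD from buffer-only wells, on both duplicate plates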
HEK293 MPD ctr 2-2 = second check of TRPC6 modulator effects in parental HEK293 cells | shares compounds with TRPC6 inh | membrane potential dye fluorescence; after compound, maximal acetylcholine stimulation | inhibition, % at 10 µM | 2,400 tested, 14% active;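 active = membrane potential signal drops by more than 5 SD from the mean control signal, in both duplicate plates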;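 also: plate controls were acetylcholine ECmax control wells for no effect and buffer only wells for full effect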
TRPC4 ctr mod = mouse TRPC4 off-target activity of TRPC6 modulators; shares compounds with TRPC6 inh; HEK293 TRPC4/mu-opioid, membrane potential fluorescence; percent change from control (negative = decrease, positive = increase), % at 10 µM; 2,400 tested, 69% active;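 active = membrane potential signal moved up or down beyond 5 SD of buffer control wells, in both duplicate plates, actives on both sides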;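 also: plate controls were assay buffer wells for no effect and DAMGO maximal-effect wells for full effect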
TRPC4 ctr inh 2 = second selectivity test of TRPC6 modulators against mouse TRPC4 | HEK293 TRPC4/mu-opioid, membrane potential dye fluorescence; stimulated with maximal-effect DAMGO | 2,400 tested, 55% active | shares compounds with TRPC6 inh | inhibition, % at 10 µM;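 active = drop in membrane potential signal beyond 5 SD of the control wells in both duplicate plates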;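 also: TRPC4 counter screen for TRPC6 hits run under conditions tuned for TRPC6 not TRPC4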
TRPC6 block conf = confirmation of mouse TRPC6 inhibitors | inhibition, % at 10 µM | 3,300 tested, 43% active | shares compounds with TRPC6 inh | HEK293-TRPC6, membrane potential dye, ACh-evoked depolarization;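 active = fluorescence ratio falls more than 5 SD below the full-stimulation control mean, in both duplicate runs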;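 also: integrated fluorescence ratio of peak minus minimum over baseline after agonist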
TRPC6 act conf = mouse TRPC6 activator confirmation; shares compounds with TRPC6 inh; HEK293-TRPC6 membrane potential dye fluorescence, FDSS; activation, % at 10 µM; 2,800 tested, 11% active;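 active = ratio signal rise beyond 5 SD above unstimulated control wells' mean, seen in both duplicate runs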;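 also: plate controls were buffer EC0 wells for no effect and acetylcholine ECmax response for full effect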
An asterisk follows results filed as active.

`CCOc1ccc(NC(=O)C2CC(=O)N(c3ccccc3F)C2)cc1` (configuration not stated) gave TRPC6 inh inactive, TRPC4 potent inactive, TRPC4 agonist inactive, TRPC4 block inactive and TRPC6 activator inactive.
Screening CN(C)CCC(O)(c1ccccc1)c1ccccc1 returned TRPC6 inh inactive, TRPC4 potent inactive, TRPC4 agonist inactive, TRPC4 block inactive and TRPC6 activator inactive.
For O=C(NCc1ccccc1Cl)c1ccc(NC2=NC3CS(=O)(=O)CC3S2)cc1 (configuration not stated) the results were TRPC6 inh inactive, TRPC4 potent inactive, TRPC4 agonist inactive, TRPC4 block inactive and TRPC6 activator inactive.
`CN1C=C/C(=C\c2cc[n+](C)c3ccccc23)c2ccccc21` gave TRPC6 inh -5.79*, TRPC4 potent inactive, TRPC4 agonist inactive, TRPC4 block inactive, TRPC6 activator inactive, HEK293 MPD ctr-2 -265.0%*, HEK293 MPD ctr 2-2 inactive, TRPC4 ctr mod -27.0%*, TRPC4 ctr inh 2 31.5%*, TRPC6 block conf inactive and TRPC6 act conf inactive.
Screening O=C(Nc1ccc(F)cc1)c1ccccc1Oc1ccc(C(F)(F)F)cc1[N+](=O)[O-] returned TRPC6 inh -5.34*, TRPC4 potent inactive, TRPC4 agonist inactive, TRPC4 block inactive, TRPC6 activator inactive, HEK293 MPD ctr-2 inactive, HEK293 MPD ctr 2-2 inactive, TRPC4 ctr mod inactive, TRPC4 ctr inh 2 35.0%*, TRPC6 block conf inactive and TRPC6 act conf inactive.
For Cc1ccc(C(=O)C2=C(O)C(=O)N(Cc3cccnc3)C2c2ccc(Br)cc2)o1 (configuration not stated) the results were TRPC6 inh inactive, TRPC4 potent inactive, TRPC4 agonist inactive, TRPC4 block inactive and TRPC6 activator inactive.
Screening CCOCCCn1c(=NC(=O)c2cccnc2)c(C(=O)OCC)cc2c(=O)n3ccccc3nc21 returned TRPC6 inh inactive, TRPC4 potent inactive, TRPC4 agonist inactive, TRPC4 block inactive and TRPC6 activator inactive.
For CCCCCN(C(=O)CCC(=O)OCc1ccc(C(C)(C)C)cc1)c1c(N)n(CCCC)c(=O)[nH]c1=O the results were TRPC6 inh inactive, TRPC4 potent inactive, TRPC4 agonist inactive, TRPC4 block inactive and TRPC6 activator inactive.
COC(=O)c1ccccc1NC(=O)c1cc[n+](C)cc1 was read as TRPC6 inh -5.8*, TRPC4 potent inactive, TRPC4 agonist inactive, TRPC4 block inactive, TRPC6 activator inactive, HEK293 MPD ctr-2 -200.5%*, HEK293 MPD ctr 2-2 inactive, TRPC4 ctr mod -33.0%*, TRPC4 ctr inh 2 inactive, TRPC6 block conf inactive and TRPC6 act conf inactive.
Screening CCOC(=O)c1ccc(NC(=O)CCC2COc3ccccc3O2)cc1 (configuration not stated) returned TRPC6 inh inactive, TRPC4 potent inactive, TRPC4 agonist inactive, TRPC4 block inactive, TRPC6 activator 20.1*, HEK293 MPD ctr-2 inactive, HEK293 MPD ctr 2-2 inactive, TRPC4 ctr mod inactive, TRPC4 ctr inh 2 inactive and TRPC6 act conf 135.5%*.
O=C1CCCN1C(=O)COc1ccccc1[N+](=O)[O-] was read as TRPC6 inh inactive, TRPC4 potent inactive, TRPC4 agonist inactive, TRPC4 block inactive and TRPC6 activator inactive.
For CCCC(C)C(=O)Nc1nc(C)c(-c2csc(Nc3ccc(Cl)cc3)n2)s1 (configuration not stated) the results were TRPC6 inh -6.01*, TRPC4 potent inactive, TRPC4 agonist inactive, TRPC4 block inactive, TRPC6 activator inactive, HEK293 MPD ctr-2 inactive, HEK293 MPD ctr 2-2 inactive, TRPC4 ctr mod inactive, TRPC4 ctr inh 2 inactive, TRPC6 block conf inactive and TRPC6 act conf inactive.
For COc1ccc(N2CCN(CC(O)COc3ccc(C)c(C)c3)CC2)cc1 (configuration not stated) the results were TRPC6 inh -6.13*, TRPC4 potent inactive, TRPC4 agonist inactive, TRPC4 block inactive, TRPC6 activator inactive, HEK293 MPD ctr-2 inactive, HEK293 MPD ctr 2-2 inactive, TRPC4 ctr mod inactive, TRPC4 ctr inh 2 48.5%*, TRPC6 block conf inactive and TRPC6 act conf inactive.
For COc1ccc(N2C(=O)CSC23C(=O)N2CCCc4cccc3c42)cc1 (configuration not stated) the results were TRPC6 inh -13.5*, TRPC4 potent inactive, TRPC4 agonist inactive, TRPC4 block inactive, TRPC6 activator inactive, TRPC4 sel inh 2 inactive, TRPC4 spec inactive, HEK293 MPD ctr 2-1 -29.0%*, HEK293 MPD ctr-1 inactive, TRPC6 block conf 80.7%* and TRPC6 act conf inactive.
For CCOC(=O)Cn1cc(Cl)cc(C(=O)Nc2ccccc2)c1=O the results were TRPC6 inh inactive, TRPC4 potent inactive, TRPC4 agonist inactive, TRPC4 block inactive and TRPC6 activator inactive.
